These results are taken from ChEMBL document CHEMBL4477197, “Antitumor Activity of Spicatoside A by Modulation of Autophagy and Apoptosis in Human Colorectal Cancer Cells” (J Nat Prod, 2016).

Assay [1] deals with HCT-116. Description: Induction of autophagy in human HCT116 cells assessed as upregulation of LAMP1 expression at 10 to 30 uM after 24 hrs by Western blot analysis. It counts as functional, cell-based. The method in brief: (§1)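 HCT116 cells were cultured 24 h with the indicated concentrations. Lysates were made in SDS buffer with NaF and orthovanadate and quantified by BCA; 10–30 μg protein was separated by 6–15% SDS-PAGE and transferred to PVDF. After 5% BSA blocking, blots were probed for LC3-II, beclin 1, p62, LAMP1 and cathepsin D, with ECL detection.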
A general note: Immunoblotting shows a protein as a band on a membrane.

For assay [2], the system named is HCT-116. Description: Antitumor activity against human HCT116 cells xenografted in BALB/c-nu mouse assessed as inhibition of tumor weight at 2.5 mg/kg, ip administered three times per week for 28 days measured post dosing relative to control. The following applies: HCT-116, ip, 672 h. It is filed as functional. The method in brief: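 Nude mice bearing subcutaneous HCT116 flank tumors (2 × 10^6 cells) were randomized at ~200 mm3, five per group. Dosing was 2.5 or 5 mg/kg ip in saline/0.5% Tween 80, three times weekly for 28 days, with vehicle controls. Tumors were excised on day 28 and weighed; inhibition was expressed against the vehicle group.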

In assay [3] the test system is HCT-116. Description: Induction of autophagy in human HCT116 cells assessed as accumulation of LC3-2 after 24 hrs by Western blot analysis. It counts as functional, cell-based. The method in brief: as §1
In assay [4] the test system is HCT-116. Description: Cell cycle arrest in human HCT116 cells assessed as accumulation at subG1 phase at 20 uM after 48 hrs by propidium iodide staining based flow cytometry. It is filed as functional. For orientation: In flow cytometry, cells or beads pass a laser one at a time.
For assay [5], the system named is HCT-116. Description: Induction of apoptosis in human HCT116 cells assessed as PARP cleavage at 30 uM after 24 hrs in presence of autophagy inhibitor 3-MA by Western blot analysis. It is filed as functional, cell-based. The method in brief:
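HCT116 cells were pretreated 1 h with 2 mM 3-MA, then given 30 μM compound for a further 24 h. Whole-cell lysates were immunoblotted for LC3-II and cleaved PARP, with β-actin as loading standard and ECL detection. Blots are representative of three separate determinations.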

Assay [6] relates to HCT-116. Description: Induction of apoptosis in human HCT116 cells assessed as upregulation of Bax levels at 10 to 30 uM after 48 hrs by Western blot analysis. It counts as functional, cell-based.
For assay [7], the system named is HCT-116. Description: Induction of apoptosis in human HCT116 cells assessed as caspase 8 cleavage at 30 uM upto 48 hrs by Western blot analysis. It is filed as functional, cell-based. The method in brief:
(§2)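 Time course: HCT116 cells were exposed to 30 μM compound for 6, 12, 24, 36 and 48 h. LC3-II, beclin 1, cleaved caspase-8 and cleaved PARP were measured by Western blot (SDS-PAGE, PVDF, ECL) with β-actin as internal standard.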

The test system of assay [8] is HCT-116. Description: Induction of autophagy in human HCT116 cells assessed as increase in LC3-2 expression at 30 uM at 24 hrs by Western blot analysis. It is filed as functional, cell-based.
Assay [9] concerns the target Mitogen-activated protein kinase; ERK1/ERK2 (Homo sapiens) (UniProt P27361+P28482). Description: Inhibition of ERK1/2 phosphorylation in human HCT116 cells after 24 hrs by Western blot analysis. It counts as cell-based.
For assay [10], the system named is HCT-116. Description: Induction of apoptosis in human HCT116 cells at 30 uM after 48 hrs by Annexin V-FITC/propidium iodide staining based flow cytometry. It is filed as functional. The method in brief: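 HCT116 cells were treated 48 h, then resuspended in binding buffer at 1 × 10^6 cells/mL. They were stained with annexin V-FITC and PI for 20 min at room temperature in the dark, diluted and analyzed immediately by flow cytometry for annexin V-positive cells. n = 3.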

For assay [11], the target named is MAP kinase p38 (Homo sapiens) (UniProt O15264+Q15759+Q16539+P53778). Description: Induction of p38 phosphorylation in human HCT116 cells after 24 hrs by Western blot analysis. It is filed as cell-based.
Assay [12] concerns HCT-116. Description: Cell cycle arrest in human HCT116 cells assessed as accumulation at subG1 phase at 30 uM after 48 hrs by propidium iodide staining based flow cytometry. It is filed as functional.
The test system of assay [13] is HCT-116. Description: Increase in LC3-2 levels in human HCT116 cells at 30 uM after 48 hrs in presence of z-IETD-FMK by Western blot analysis. It is filed as functional, cell-based. The method in brief:
(§3)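 HCT116 cells were cultured 48 h with 30 μM compound, with or without 20 μM z-IETD-FMK. Lysates were made in SDS loading buffer and 10–30 μg protein was resolved by 6–15% SDS-PAGE and transferred to PVDF. Blots were probed for cleaved caspase-8, beclin 1, cleaved beclin 1 and LC3-II, and detected by ECL.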

The subject of assay [14] is HCT-116. Description: Induction of caspase 8 cleavage in human HCT116 cells at 30 uM after 48 hrs in presence of caspase 8 inhibitor z-IETD-FMK by Western blot analysis. It is filed as functional, cell-based. The method in brief:
as §3

The nature of assay [15]: Inhibition of PI3K/Akt/mTOR in human HCT116 cells assessed as downregulation of PI3K p101 at 10 to 30 uM after 24 hrs by Western blot analysis. It is filed as cell-based. The method in brief:
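HCT116 cells were lysed after 24 h with the indicated concentrations. PI3K, PTEN, Akt and mTOR were immunoblotted (SDS-PAGE, PVDF, 5% BSA block, ECL).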

The test system of assay [16] is HCT-116. Description: Induction of autophagy in human HCT116 cells assessed as downregulation of p62 expression at 10 to 30 uM after 24 hrs by Western blot analysis. It counts as functional, cell-based. The method in brief: as §1
For another assay, the system named is Mus musculus. Description: Inhibition of Ki-67 expression in human HCT116 cells xenografted in BALB/c-nu mouse at 2.5 to 5 mg/kg, ip administered three times per week for 28 days measured post dosing by hematoxylin staining based inverted phase-contrast microscopy. It is filed as functional, organism-based. The method in brief:
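Day-28 xenograft tumors were fixed in 4% paraformaldehyde, paraffin-embedded and serially sectioned. Sections were deparaffinized, rehydrated, antigen-retrieved and immunostained for Ki-67 with HRP detection, then counterstained with hematoxylin. Slides were viewed by inverted phase-contrast microscopy at 200×.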

The test system of assay [17] is HCT-116. Description: Antitumor activity against human HCT116 cells xenografted in BALB/c-nu mouse assessed as inhibition of tumor volume at 5 mg/kg, ip administered three times per week for 28 days measured every 3 to 4 days of dosing relative to control. It counts as functional. The following applies: HCT-116, ip. Summed up:
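HCT116 cells (2 × 106 in 200 μL medium) injected subcutaneously into the right flank of nude mice; at ~200 mm3, mice randomized into groups of five. Compound at 2.5 or 5 mg/kg, dissolved in normal saline with 0.5% Tween 80, given ip three times weekly for 28 days; vehicle controls got equal volume. Tumor volume measured by caliper every 3–4 days.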
In general terms: A xenograft is tissue or cells of one species grown in another, often human tumour cells in immunodeficient mice.

In assay [18] the test system is HCT-116. Description: Induction of beclin 1 cleavage in human HCT116 cells at 30 uM after 48 hrs in presence of caspase-8 inhibitor z-IETD-FMK by Western blot analysis. It is filed as functional, cell-based. The method in brief: as §3
Assay [19] concerns HCT-116. Description: Induction of apoptosis in human HCT116 cells assessed as PARP cleavage at 30 uM upto 48 hrs by Western blot analysis. It is filed as functional, cell-based. The method in brief:
as §2

Assay [20] concerns HCT-116. Description: Induction of autophagy in human HCT116 cells assessed as upregulation of cathepsin D expression at 10 to 30 uM after 24 hrs by Western blot analysis. It counts as functional, cell-based. Summed up: as §1
For assay [21], the system named is HCT-116. Description: Induction of autophagy in human HCT116 cells assessed as formation of acidic vesicular organelles at 20 uM after 24 hrs in presence of bafilomycin A1 by acridine orange staining based assay. It counts as functional, cell-based. Summed up: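 Cells were seeded at 1 × 10^5/well, grown 24 h, then treated 24 h with 20 μM compound, 2.5 nM bafilomycin A1, or both. They were stained with acridine orange (2 μg/mL) for 15 min and washed in DPBS. AO-positive cells were quantified by high-content imaging and expressed as an index versus vehicle. Triplicates.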

Active and inactive are the calls of the source. The calls are words filed in the database; no cut-off is given here.

Sequence of Mitogen-activated protein kinase; ERK1/ERK2 (Homo sapiens) (P27361 whole entry, looked up): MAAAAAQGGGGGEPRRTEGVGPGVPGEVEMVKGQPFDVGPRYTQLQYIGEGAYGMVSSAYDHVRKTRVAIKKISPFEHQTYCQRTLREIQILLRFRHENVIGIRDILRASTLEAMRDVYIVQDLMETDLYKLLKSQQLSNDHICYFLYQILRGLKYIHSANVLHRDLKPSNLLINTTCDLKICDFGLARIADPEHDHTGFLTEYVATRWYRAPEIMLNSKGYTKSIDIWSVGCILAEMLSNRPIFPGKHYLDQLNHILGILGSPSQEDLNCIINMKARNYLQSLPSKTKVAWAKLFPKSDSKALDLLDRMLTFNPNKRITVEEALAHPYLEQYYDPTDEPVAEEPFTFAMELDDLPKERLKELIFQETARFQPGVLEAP
Sequence of Mitogen-activated protein kinase; ERK1/ERK2 (Homo sapiens) (P28482 whole entry, looked up): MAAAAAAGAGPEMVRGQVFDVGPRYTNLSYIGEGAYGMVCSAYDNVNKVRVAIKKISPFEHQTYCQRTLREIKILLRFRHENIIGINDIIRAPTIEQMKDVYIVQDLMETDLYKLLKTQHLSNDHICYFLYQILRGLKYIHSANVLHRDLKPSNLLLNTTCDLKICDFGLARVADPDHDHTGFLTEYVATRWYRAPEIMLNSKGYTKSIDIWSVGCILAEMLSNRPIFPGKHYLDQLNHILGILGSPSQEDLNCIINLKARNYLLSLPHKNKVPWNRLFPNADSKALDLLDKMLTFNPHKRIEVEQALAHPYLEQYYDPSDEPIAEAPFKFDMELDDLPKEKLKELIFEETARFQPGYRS

For the molecule `C[C@H]1CC[C@@]2(OC1)O[C@H]1C[C@H]3[C@@H]4CC=C5C[C@@H](O)C[C@@H](O[C@@H]6O[C@H](C)[C@H](O)[C@H](O[C@@H]7OC[C@@H](O)[C@H](O)[C@H]7O)[C@H]6O[C@@H]6O[C@H](CO)[C@@H](O)[C@H](O)[C@H]6O)[C@]5(C)[C@H]4CC[C@]3(C)[C@H]1[C@@H]2C`, the result with HCT-116 [1], in the assay with HCT-116 [5], with HCT-116 [6], with HCT-116 [7], in the assay with HCT-116 [8] and with HCT-116 [13] was Active. The outcome in the assay with HCT-116 [16], with HCT-116 [19] and in the assay on HCT-116 [20] was Active. The inhibition in vivo (usually the change of the read-out against control, counted positive when it falls) at 2.5 mg/kg in the assay on HCT-116 [2] worked out at 43%. The Activity result in the assay with HCT-116 [3] is “Dose-dependent effect”; in the assay with HCT-116 [4] it was 12.56%; in the assay on HCT-116 [10], 24.58%; in [11], “Dose-dependent effect”; in the assay with HCT-116 [12], 45.37%. Moreover, the inhibition entry in [9] is “Dose-dependent effect”. Besides, the outcome in the assay with HCT-116 [14], with HCT-116 [18] and in the assay on HCT-116 [21] was inactive. Besides, the inhibition result (in [15]; in the assay on Mus musculus) was “Active” in each case. Further, the inhibition in vivo at 5 mg/kg in the assay on HCT-116 [17] amounted to 57.5%.
